Source: ChEMBL document CHEMBL4052757, “Bistacrines as potential antitrypanosomal agents” (Bioorg Med Chem, 2017)
Activity calls are given as the source filed them. No cut-off for these calls is given here.

Columns and labels:
[1] = Aqueous solubility of the compound; type: physicochemical; conditions: buffer
[2] = system: Trypanosoma brucei brucei; assay: Antitrypanosomal activity against Trypanosoma brucei brucei TC221 after 48 hrs by alamar blue assay; type: functional; conditions: TC221, 48 h
How it was run: (§1)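 T. b. brucei TC221 bloodstream-form proliferation measured by alamarBlue (resazurin reduced to resorufin by living cells); 48 h and 72 h read-outs. IC50 derived per Räz et al. method; each compound tested in duplicate, mean of two values.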

J774.1 = assay: Cytotoxicity against mouse J774.1 cells after 24 hrs by alamar blue assay; type: cell-based; conditions: J774.1, 24 h
[3] = Selectivity index, ratio of IC50 for mouse J774.1 cells to IC50 for Trypanosoma brucei brucei TC221 measured after 48 hrs; type: toxicity; conditions: J774.1 cells (versus Trypanosoma brucei brucei TC221), read-out: Ratio IC50
How it was run: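 Selectivity index computed as IC50 (J774.1 macrophages, alamarBlue) divided by IC50 (T. b. brucei TC221, alamarBlue); duplicate determinations, means used.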

[4] = system: Trypanosoma brucei brucei; assay: Antitrypanosomal activity against Trypanosoma brucei brucei TC221 after 72 hrs by alamar blue assay; type: functional; conditions: TC221, 72 h; how it was run: as §1
Leishmania infantum = assay: Antileishmanial activity against Leishmania infantum; type: functional
Rhodesain = Rhodesain (Trypanosoma brucei rhodesiense, UniProt Q95PM0); assay: Inhibition of Trypanosoma brucei rhodesiense rhodesain using Cbz-Phe-Arg-AMC as substrate measured for 10 mins by spectrofluorometric analysis
Sequence of Rhodesain (Q95PM0 whole entry): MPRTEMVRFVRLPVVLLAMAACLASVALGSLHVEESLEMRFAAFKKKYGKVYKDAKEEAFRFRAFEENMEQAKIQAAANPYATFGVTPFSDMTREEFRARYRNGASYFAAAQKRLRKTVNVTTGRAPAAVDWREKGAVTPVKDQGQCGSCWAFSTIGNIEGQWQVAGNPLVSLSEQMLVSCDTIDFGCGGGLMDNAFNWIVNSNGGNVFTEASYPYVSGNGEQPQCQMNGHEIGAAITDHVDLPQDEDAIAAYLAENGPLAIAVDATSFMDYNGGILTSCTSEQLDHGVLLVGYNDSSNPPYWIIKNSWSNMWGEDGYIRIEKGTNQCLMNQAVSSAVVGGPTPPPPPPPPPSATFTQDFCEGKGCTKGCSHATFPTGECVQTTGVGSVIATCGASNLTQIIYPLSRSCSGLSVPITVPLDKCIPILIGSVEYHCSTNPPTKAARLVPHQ

[5] = Inhibition of trypanothione reductase
[6] = molecular target: Rhodesain (Trypanosoma brucei rhodesiense) (UniProt Q95PM0); assay: Inhibition of Trypanosoma brucei rhodesiense rhodesain using Cbz-Phe-Arg-AMC as substrate by spectrofluorometric analysis
Sequence of Rhodesain (Trypanosoma brucei rhodesiense) (Q95PM0 1-450): as the sequence (Q95PM0 whole entry) above

[7] = molecular target: Rhodesain (Trypanosoma brucei rhodesiense) (UniProt Q95PM0); assay: Inhibition of Trypanosoma brucei rhodesiense rhodesain at 20 uM using Cbz-Phe-Arg-AMC as substrate measured for 5 mins by spectrofluorometric analysis relative to control
How it was run: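 Rhodesain in 50 mM sodium acetate pH 5.5 with 5 mM DTT, 5 mM EDTA, 200 mM NaCl; inhibitor 20 µM, substrate Cbz-Phe-Arg-AMC; AMC fluorescence (ex 380/em 460 nm) followed 5 min; activity from slopes of fluorescence vs time versus DMSO control; run in duplicate.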

[8] = Stability of the compound; type: physicochemical
[9] = Ratio of IC50 for Trypanosoma brucei rhodesiense rhodesain to IC50 for Trypanosoma brucei brucei TC221
[10] = molecular target: Trypanothione reductase (Trypanosoma cruzi) (UniProt P28593); assay: Inhibition of Trypanosoma cruzi trypanothione reductase at 5 uM using 40 uM trypanothione disulfide as substrate by spectrophotometric method relative to control
Sequence of Trypanothione reductase (Trypanosoma cruzi) (P28593 whole entry, looked up): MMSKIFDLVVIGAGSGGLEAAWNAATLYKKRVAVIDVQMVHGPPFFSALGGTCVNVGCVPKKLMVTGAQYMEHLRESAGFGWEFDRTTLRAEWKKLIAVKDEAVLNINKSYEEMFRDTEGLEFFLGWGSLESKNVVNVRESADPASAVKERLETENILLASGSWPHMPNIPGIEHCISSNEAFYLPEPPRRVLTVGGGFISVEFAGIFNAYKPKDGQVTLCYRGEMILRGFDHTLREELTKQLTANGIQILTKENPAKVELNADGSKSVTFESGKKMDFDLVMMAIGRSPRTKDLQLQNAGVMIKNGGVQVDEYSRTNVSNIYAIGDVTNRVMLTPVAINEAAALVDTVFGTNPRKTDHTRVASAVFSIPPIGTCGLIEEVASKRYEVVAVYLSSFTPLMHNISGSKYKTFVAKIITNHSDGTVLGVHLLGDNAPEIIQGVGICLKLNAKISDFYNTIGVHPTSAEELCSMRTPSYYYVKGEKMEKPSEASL
How it was run: (§2)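 TcTryR (about 2 nM) in 40 mM HEPES, 1 mM EDTA, pH 7.5, 100 µM NADPH; inhibitor at fixed 2 or 5 µM (screening range 1–5 µM) from DMSO stock; TS2 fixed at 40 or 100 µM; absorbance decrease monitored; percent inhibition versus DMSO control.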

[11] = molecular target: Trypanothione reductase (Trypanosoma cruzi) (UniProt P28593); assay: Inhibition of Trypanosoma cruzi trypanothione reductase at 2 uM using 40 uM trypanothione disulfide as substrate by spectrophotometric method relative to control; how it was run: as §2
[12] = molecular target: Trypanothione reductase (Trypanosoma cruzi) (UniProt P28593); assay: Inhibition of Trypanosoma cruzi trypanothione reductase at 5 uM using 100 uM trypanothione disulfide as substrate by spectrophotometric method relative to control; how it was run: as §2
[13] = molecular target: Trypanothione reductase (Trypanosoma cruzi) (UniProt P28593); assay: Inhibition of Trypanosoma cruzi trypanothione reductase at 2 uM using 100 uM trypanothione disulfide as substrate by spectrophotometric method relative to control; how it was run: as §2

Row | Compound | IC50 [2] [µM] | IC50 (J774.1) [µM] | selectivity ratio at 48 h [3] | IC50 [4] [µM] | Activity (Leishmania infantum) | inhibition [5] | also measured
1 | O=C1CCCc2nc3ccccc3c(NCCCCCCCNc3c4c(nc5ccccc35)CCCC4=O)c21 | – | – | – | – | – | – | solubility [1]: Insoluble
2 | O=C1CCCc2nc3ccccc3c(NCCCCCCNc3c4c(nc5ccccc35)CCCC4=O)c21 | – | – | – | – | – | – | solubility [1]: Insoluble
3 | N=C(N)c1ccc(OCCCCCOc2ccc(C(=N)N)cc2)cc1 [PENTAMIDINE] | 0.0053 | 38.6 | 7280 | – | – | – | –
4 | CC1CCc2c(nc3ccccc3c2N)C1 (stereo not drawn) | 14.5 | 45 | 3.1 | 17.6 | – | – | –
5 | Nc1c2c(nc3ccccc13)CCCC2 [TACRINE] | 14.6 | – | > 6.8 | 18.4 | – | – | –
6 | O=C1CCCc2nc3ccccc3c(NCCCCCCCCCCNc3c4c(nc5ccccc35)CCCC4=O)c21 | – | – | – | – | – | – | solubility [1]: Insoluble
7 | CCOC1CCc2nc3cc(Cl)ccc3c(NCCCCCCCCCNc3c4c(nc5cc(Cl)ccc35)CCC(OCC)C4)c2C1 (stereo not drawn) | 0.63 | 1.7 | 2.8 | 0.71 | Active | Active | IC50 (Rhodesain): 13.3 µM; inhibition [6]: Dose-dependent effect; inhibition [7]: 89%
8 | c1ccc2c(NCCCCCNc3c4c(nc5ccccc35)CCCC4)c3c(nc2c1)CCCC3 | 5.2 | – | – | 6.4 | Active | – | inhibition [7]: 9%
9 | CCC1CCc2nc3ccc(Cl)cc3c(N)c2C1 (stereo not drawn) | 2.7 | 8.3 | 3.1 | 3.7 | – | – | –
10 | COc1ccc2nc3c(c(NCCCCCCCCCNc4c5c(nc6ccc(OC)cc46)CCCC5)c2c1)CCCC3 | 0.12 | – | 10.6 | 0.14 | Active | Active | IC50 (Rhodesain): 18.1 µM; inhibition [6]: Dose-dependent effect; inhibition [7]: 82%
11 | CCCC1CCc2nc3ccc(Cl)cc3c(N)c2C1 (stereo not drawn) | 2.7 | – | 3.1 | 3.4 | – | – | –
12 | C1=Cc2c(nc3ccccc3c2NCCCCCCCCCNc2c3c(nc4ccccc24)CCC=C3)CC1 | 0.09 | 1.6 | 16.7 | 0.25 | Active | Active | Stability [8]: Stable
13 | CC1CCc2nc3ccccc3c(NCCCCCCCCCNc3c4c(nc5ccccc35)CCC(C)C4)c2C1 (stereo not drawn) | 0.16 | 1.8 | 11.3 | 0.21 | Active | Active | IC50 (Rhodesain): 26.6 µM; inhibition [6]: Dose-dependent effect; inhibition [7]: 68%
14 | C1=Cc2c(nc3ccccc3c2NCCCCCCNc2c3c(nc4ccccc24)CCC=C3)CC1 | 0.51 | 1.8 | 3.5 | 0.7 | Active | Active | Stability [8]: Stable
15 | CCC1CCc2nc3cc(Cl)ccc3c(N)c2C1 (stereo not drawn) | 2.8 | 24.4 | 8.7 | 3.5 | – | – | –
16 | Nc1c2c(nc3ccc([N+](=O)[O-])cc13)CCCC2 | 8.6 | – | 5.2 | 15.1 | – | – | –
17 | C1=Cc2c(nc3ccccc3c2NCCCCCCCCCCNc2c3c(nc4ccccc24)CCC=C3)CC1 | 0.29 | 9.7 | 33.4 | 0.88 | Active | Active | Stability [8]: Stable
18 | CC1CCc2c(nc3ccc([N+](=O)[O-])cc3c2N)C1 (stereo not drawn) | 6.1 | 43.3 | 7.1 | 3.7 | – | – | –
19 | CCCC1CCc2nc3ccccc3c(N)c2C1 (stereo not drawn) | 2.6 | – | 16.5 | 3.5 | – | – | –

Row | Compound | IC50 [2] [µM] | IC50 (J774.1) [µM] | selectivity ratio at 48 h [3] | IC50 [4] [µM] | Activity (Leishmania infantum) | inhibition [5] | also measured
20 | Clc1ccc2c(NCCCCCCNc3c4c(nc5cc(Cl)ccc35)CCCC4)c3c(nc2c1)CCCC3 | 0.64 | 2.8 | 4.4 | 0.71 | Active | Active | Ratio IC50 [9]: 10; IC50 (Rhodesain): 7.4 µM; inhibition [6]: Dose-dependent effect; inhibition [7]: 61%
21 | O=C1CCCc2nc3ccccc3c(NCCCCCCCCCNc3c4c(nc5ccccc35)CCCC4=O)c21 | – | – | – | – | – | – | solubility [1]: Insoluble
22 | c1ccc2c(NCCCCCCCCCCNc3c4c(nc5ccccc35)CCCC4)c3c(nc2c1)CCCC3 | 0.12 | – | 15 | 0.15 | Active | Active | –
23 | CCCC1CCc2nc3cc(Cl)ccc3c(N)c2C1 (stereo not drawn) | 2.6 | 8.4 | 3.2 | 3.4 | – | – | –
24 | O=C1CCCc2nc3ccccc3c(NCCCCCCCCNc3c4c(nc5ccccc35)CCCC4=O)c21 | – | – | – | – | – | – | solubility [1]: Insoluble
25 | c1ccc2c(NCCCCCCNc3c4c(nc5ccccc35)CCCC4)c3c(nc2c1)CCCC3 | 0.26 | 3 | – | 0.33 | Active | – | inhibition [10]: 56.6 to 57.5%; inhibition [11]: 27.5 to 29.2%; inhibition [12]: 45.2 to 47.9%; inhibition [13]: 15.1%; inhibition [7]: 25%
26 | CC1(C)CCc2c(nc3cc(Cl)ccc3c2NCCCCCCNc2c3c(nc4cc(Cl)ccc24)CC(C)(C)CC3)C1 | 0.64 | 1.7 | 2.7 | 0.72 | Active | Active | IC50 (Rhodesain): 26.6 µM; inhibition [6]: Dose-dependent effect; inhibition [7]: 64%
27 | Nc1c2c(nc3ccc(Cl)cc13)CCCC2 | 12 | – | 3.6 | 16.5 | – | – | –
28 | CCC1CCc2nc3ccccc3c(N)c2C1 (stereo not drawn) | 12.3 | 43.6 | 3.5 | 17.2 | – | – | –
29 | C1=Cc2c(nc3ccccc3c2NCCCCCCCCNc2c3c(nc4ccccc24)CCC=C3)CC1 | 0.08 | 1.7 | 21.3 | 0.25 | Active | Active | Stability [8]: Stable
30 | CC1CCc2nc3ccc([N+](=O)[O-])cc3c(N)c2C1 (stereo not drawn) | 3.2 | 46.4 | 14.5 | 4.8 | – | – | –
31 | CCCCOC1CCc2nc3cc(Cl)ccc3c(NCCCCCCCCCNc3c4c(nc5cc(Cl)ccc35)CCC(OCCCC)C4)c2C1 (stereo not drawn) | 0.43 | 8.6 | 20 | 0.42 | Active | Active | inhibition [7]: 26%
32 | CC1CCc2nc3ccccc3c(N)c2C1 (stereo not drawn) | 15.8 | 44.9 | 2.8 | 18.1 | – | – | –
33 | Nc1c2c(nc3ccccc13)CCCC2=O | 14.6 | > 100 | > 6.8 | 18 | – | – | –
34 | Nc1c2c(nc3cc(Cl)ccc13)CCCC2 | 12.6 | 41 | 3.3 | 17.1 | – | – | –
35 | CC1CCc2nc3cc(Cl)ccc3c(N)c2C1 (stereo not drawn) | 6 | 41.2 | 6.9 | 13.4 | – | – | –
36 | CC1CCc2c(nc3ccc([N+](=O)[O-])cc3c2NCCCCCCNc2c3c(nc4ccc([N+](=O)[O-])cc24)CC(C)CC3)C1 (stereo not drawn) | 0.62 | – | 38.5 | 0.68 | Active | Active | Ratio IC50 [9]: 10; IC50 (Rhodesain): 5.8 µM; inhibition [6]: Dose-dependent effect; inhibition [7]: 82%
37 | CC1CCc2nc3ccc(Cl)cc3c(N)c2C1 (stereo not drawn) | 3.9 | 43.8 | 11.2 | 10.3 | – | – | –
